The values below come from ChEMBL document CHEMBL4138103, “Discovery of efficient stimulators for adult hippocampal neurogenesis based on scaffolds in dragon's blood” (Eur J Med Chem, 2017).

The structures appear in SMILES notation.

Common to all, as to format: cell-based
Settings in all cases: read-out: Survival

A short description of data set [1]: Cytotoxicity against human SH-SY5Y cells assessed as cell survival at 500 uM after 24 hrs by MTT assay relative to control. In a few lines: (§1)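 SH-SY5Y human neuroblastoma cells seeded at 5 × 10⁴ cells/mL, incubated 24 h at 37 °C, then exposed to compounds at final concentrations of […] for 24 h. MTT added for a further 4 h at 37 °C. Absorbance read at 570 nm and reported as percent viability. Five parallel samples per condition.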

A short description of data set [2]: Cytotoxicity against human SH-SY5Y cells assessed as cell survival at 100 uM after 24 hrs by MTT assay relative to control. In a few lines:
as §1
In general terms: Formazan colour is commonly taken as a measure of viable cells.

Data set [3] can be described thus: Cytotoxicity against human SH-SY5Y cells assessed as cell survival at 1000 uM after 24 hrs by MTT assay relative to control. The method in brief:
as §1

Turning to `Oc1ccc(/C=C/c2cc(C(F)(F)F)cc(C(F)(F)F)c2)cc1`, the viability at 24 h, 500 µM in data set [1] was -0.07%. In addition, the viability at 24 h, 100 µM in data set [2] is -4.81%. Moreover, the viability at 24 h, 1000 µM in data set [3] is -3.86%.
`COc1ccc2c(c1)OC(c1ccc3c(c1)OCO3)CC2=O` (stereo not drawn): the viability at 24 h, 500 µM in data set [1] worked out at 44.8%. Besides, the viability at 24 h, 100 µM in data set [2] was determined as 73.2%. The viability at 24 h, 1000 µM in data set [3] was 27.3%.
For `CC(=O)Nc1cccc(/C=C/c2ccc3c(c2)OCO3)c1`, the viability at 24 h, 500 µM in data set [1] stood at 7.78%. In addition, in data set [2], the viability at 24 h, 100 µM was found to be 20.9%. Besides, the viability at 24 h, 1000 µM in data set [3] worked out at 2.7%.
Turning to `Oc1ccc(/C=C/c2ccc3c(c2)OCCO3)cc1`, the viability at 24 h, 500 µM in data set [1] was 2%. The viability at 24 h, 100 µM in data set [2] was 2.8%. In data set [3], the viability at 24 h, 1000 µM is -0.08%.
As for `COc1ccc(C#Cc2cc(C)cc(C)c2)cc1`, the viability at 24 h, 500 µM in data set [1] was determined as 24.3%. Also, in data set [2], the viability at 24 h, 100 µM was found to be 54.2%. Besides, the viability at 24 h, 1000 µM in data set [3] turned out to be 22.1%.
For `COc1ccc(/C=C/c2ccc(Cl)cc2)cc1OC`, in data set [1], the viability at 24 h, 500 µM worked out at 51.6%. For the same compound, in data set [2], the viability at 24 h, 100 µM was found to be 57.3%. The viability at 24 h, 1000 µM in data set [3] was 56.4%.
For `N#Cc1cccc(/C=C/c2ccc(O)cc2)c1`, the viability at 24 h, 500 µM in data set [1] was 16.9%. Also, the viability at 24 h, 100 µM in data set [2] is 20.9%. Moreover, the viability at 24 h, 1000 µM in data set [3] came out at 14.9%.
The like results for `COc1ccc(/C=C/c2ccc(N)cc2)cc1OC` were, in that order, 51.7%, 53.7% and 50.4%.
With `COc1ccc(/C=C/c2ccc(O)cc2)cc1OC`, in data set [1], the viability at 24 h, 500 µM came out at 44.1%. In addition, in data set [2], the viability at 24 h, 100 µM is 56.8%. Besides, the viability at 24 h, 1000 µM in data set [3] amounted to 35.3%.
`CC(=O)c1ccc(/C=C/c2ccc3c(c2)OCO3)cc1`: the viability at 24 h, 500 µM in data set [1] worked out at 63.5%. Moreover, in data set [2], the viability at 24 h, 100 µM came out at 70.3%. Further, in data set [3], the viability at 24 h, 1000 µM stood at 53.9%.
For `CC(=O)c1ccc(/C=C/c2ccc(O)cc2)cc1`, the viability at 24 h, 500 µM in data set [1] came to 59.2%. Besides, in data set [2], the viability at 24 h, 100 µM worked out at 94.4%. For the same compound, the viability at 24 h, 1000 µM in data set [3] is 24.6%.
Consider `Cc1cc(C)cc(/C=C/c2ccc(O)cc2)c1`, for which the viability at 24 h, 500 µM in data set [1] came to 1.84%. Besides, in data set [2], the viability at 24 h, 100 µM turned out to be 7.31%. Besides, the viability at 24 h, 1000 µM in data set [3] was determined as 2.88%.
Regarding `C(=C\c1ccc2c(c1)OCO2)/c1ccc(OCc2ccccc2)cc1`, in data set [1], the viability at 24 h, 500 µM worked out at 72.7%. Further, the viability at 24 h, 100 µM in data set [2] amounted to 67.3%. The viability at 24 h, 1000 µM in data set [3] amounted to 80.6%.
Turning to `COc1ccc(C(=O)/C=C/c2ccc(O)c(OC)c2)cc1`, the viability at 24 h, 500 µM in data set [1] was 39.8%. In addition, the viability at 24 h, 100 µM in data set [2] was found to be 13.3%. The viability at 24 h, 1000 µM in data set [3] amounted to 165%.
For the compound `COc1ccc(/C=C/c2cccc(C#N)c2)cc1`, in data set [1], the viability at 24 h, 500 µM was 67%. Besides, the viability at 24 h, 100 µM in data set [2] stood at 66.3%. Also, the viability at 24 h, 1000 µM in data set [3] is 48.3%.
With `COc1cc(/C=C/C(=O)c2ccc(O)cc2)cc(OC)c1`, the viability at 24 h, 500 µM in data set [1] is 3.53%. Further, in data set [2], the viability at 24 h, 100 µM was 5.64%. Further, the viability at 24 h, 1000 µM in data set [3] was found to be 2.57%.
Take `COc1ccc(/C=C/C(=O)c2ccc3c(c2)OCO3)cc1O`: the viability at 24 h, 500 µM in data set [1] is 22.2%. Besides, the viability at 24 h, 100 µM in data set [2] turned out to be 44.7%. For the same compound, in data set [3], the viability at 24 h, 1000 µM stood at 17.1%.
For `C(#Cc1ccc2c(c1)OCO2)c1ccsc1` the same measures were 32.9%, 46.2% and 21%.
As for `C(#Cc1cccs1)c1ccc2c(c1)OCO2`, the viability at 24 h, 500 µM in data set [1] came out at 27.5%. Further, the viability at 24 h, 100 µM in data set [2] turned out to be 43.9%. Also, the viability at 24 h, 1000 µM in data set [3] came to 17.7%.
Regarding `COc1ccc(/C=C/c2ccc(N)c(F)c2)cc1`, the viability at 24 h, 500 µM in data set [1] is 65.1%. The viability at 24 h, 100 µM in data set [2] was determined as 80%. Also, in data set [3], the viability at 24 h, 1000 µM is 47.8%.
For `COc1ccc(C#Cc2ccc(OC)c(OC)c2)cc1` the same measures were 78.9%, 94.1% and 65.5%.
